Screening data as filed in PubChem BioAssay.
Most compounds without a hit are left out; they make up all but 2.5% or so of the library.
MEKK2 WT-MEK5 – raises or lowers MEK5 binding to wildtype human MEKK2 PB1 domain | binding response (% of control), % at 10 µM | bead flow cytometry, Alexa488-MEK5 binding to MEKK2 WT; actives lie on both sides | actives 1.1% (n = 290,000) | AID 1531 | Q9Y2U5; in the data active = binding response below about 67% or above about 130%
Rce1 inh – blocks yeast Ras-converting enzyme; yeast membranes, quenched prenylated peptide cleavage fluorescence; Q03530; calls only; actives 0.27% (n = 290,000);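 active = fall in fluorescence gain of 50% or more versus controls, with final raw signal at or below 3038400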
MEKK3 PB1 HTS – MEKK3-MEK5 PB1 interaction, increase or decrease. binding response (% of control), % at 10 µM. bead-based flow cytometry, Alexa488-MEK5 binding to MEKK3; actives lie on both sides; 0 = blocked by unlabeled MEK5, 100 = vehicle. actives 1.4% (n = 290,000). Q99759;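 active = binding response more than 3 SD above or below the average of its plate-row segment, actives on both sides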;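 note: Alexa488 bead fluorescence after subtracting the streptavidin-only scavenger bead signal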
Target sequence (Q99759 whole entry, looked up): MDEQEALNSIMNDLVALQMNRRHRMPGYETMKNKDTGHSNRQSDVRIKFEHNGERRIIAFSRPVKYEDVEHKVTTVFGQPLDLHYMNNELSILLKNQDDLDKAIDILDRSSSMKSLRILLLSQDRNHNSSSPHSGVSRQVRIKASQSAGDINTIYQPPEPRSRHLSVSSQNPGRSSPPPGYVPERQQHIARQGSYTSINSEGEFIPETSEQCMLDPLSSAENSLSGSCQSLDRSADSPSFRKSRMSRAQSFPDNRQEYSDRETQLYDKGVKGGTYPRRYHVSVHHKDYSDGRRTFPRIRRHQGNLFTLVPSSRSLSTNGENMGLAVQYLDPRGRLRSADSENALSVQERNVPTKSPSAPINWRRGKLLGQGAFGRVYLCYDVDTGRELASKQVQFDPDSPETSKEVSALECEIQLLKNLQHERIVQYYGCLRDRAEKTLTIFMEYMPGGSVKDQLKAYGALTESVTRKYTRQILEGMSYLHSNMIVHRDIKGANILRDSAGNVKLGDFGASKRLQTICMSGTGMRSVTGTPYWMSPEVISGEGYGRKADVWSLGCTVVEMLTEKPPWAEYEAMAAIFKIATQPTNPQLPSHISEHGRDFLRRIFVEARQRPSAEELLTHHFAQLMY
T cell modulator – T cell immune modulation candidate | actives 0.068% (n = 330,000) | 2C CD8+ T cell-vesicle binding, flow cytometry; stronger effect = lower value | response (vesicle binding), % at 7 µM;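 active = response, share of CD8 T cells binding vesicles, and their 90th percentile fluorescence all below set limits, cut at about 80% in these data, passing the limit was not always enough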;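 note: values below 100% mean blocked vesicle binding to the CD8+ T cells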
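Assay system: 2C TCR transgenic mouse naive CD8+ T cells, MACS-purified | Read-out: CD8+ gate FL2 mean fluorescence as % of same-row positive control | Signal: High-throughput flow cytometry with anti-B7-1 and anti-CD8 staining | Timing: Binding step 1.5 h, 37 °C, antibody labelling 20 min, ice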
UCH37 inh – inhibitors of human deubiquitinating enzyme UCH37. Q9Y5K5. purified proteasome/UCH37, Ub-AMC cleavage fluorescence. inhibition, % (concentration not given with the values). actives 0.33% (n = 330,000). AID 588478;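 active = mean inhibition over replicate wells above about 20%, limit read from the data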
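Schedule: 30 min plus 25 min, room temperature / Material: human UCH37 within purified proteasomes / Technique: AMC fluorescence intensity at 355/460 nm / Buffer or medium: pH 7.4 Tris-HCl (50 mM) with ovalbumin, ATP-MgCl2, DTT / Controls: wells without proteasome as full block, compound-free enzyme plus substrate as uninhibited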
MEKK2 mut-MEK5 – signal of MEK5 binding to mutant human MEKK2 PB1 domain; bead flow cytometry, Alexa488-MEK5 binding to MEKK2 mutant; actives 0.35% (n = 290,000); percent response, % at 10 µM; in the data active = percent response above about 24%, passing the limit was not always enough
MEKK2wt confirm – raises or lowers MEK5 binding to wildtype human MEKK2, retest; shares compounds with MEKK3 PB1 HTS; bead flow cytometry, Alexa488-MEK5 binding to MEKK2 WT; actives lie on both sides; binding response (% of control), % at 10 µM; actives 2.4% (n = 5,900); in the data active = binding response below about 16% or above about 210%; inactive = in between
MEKK2mut confirm – signal of MEK5 binding to mutant human MEKK2, retest. shares compounds with MEKK3 PB1 HTS. bead flow cytometry, Alexa488-MEK5 binding to MEKK2 mutant. percent response, % at 10 µM. actives 2% (n = 5,900). AID 1893; in the data active = percent response mostly above about 71%, no sharp cut-off; inactive = mostly below about 38%;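 note: higher means compound restores mutant binding toward wildtype level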
MEKK3 confirm – confirmation of inhibitors of MEK5 binding to human MEKK3; binding response (% of control), % at 10 µM; actives 1.8% (n = 5,900); shares compounds with MEKK3 PB1 HTS; bead flow cytometry, Alexa488-MEK5 binding to MEKK3; stronger effect = lower value;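 active = binding response below 72% of control, or above a set upper limit, though filed actives all read lower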
Hits are given with their value; – = inactive; · = not tested or not shown; [ ] = remark or other dose.

SMILES | MEKK2 WT-MEK5 | Rce1 inh | MEKK3 PB1 HTS | T cell modulator | UCH37 inh | MEKK2 mut-MEK5 | MEKK2wt confirm | MEKK2mut confirm | MEKK3 confirm
C=CCc1ccc(OCC(O)CN2CCCCC2)c(OC)c1 (stereo not drawn) | – | – | – | – | – | – | · | · | ·
CCOCCCn1cnc2c3cc(F)ccc3n(C)c2c1=O | – | – | – | – | – | – | · | · | ·
CSc1ccc2c(c1)N(CCC1CCCCN1C)c1ccccc1S2 (stereo not drawn) | 176 | – | – | – | – | – | – | – | –
O=C(NN1C(=O)/C(=C/C=C/c2ccco2)SC1=S)c1ccccc1O | – | – | – | – | – | – | · | · | ·
COc1cccc(C=NNC(=O)CCCc2ccc(OC)c(C)c2)c1 | · | · | · | · | – | · | · | · | ·
Cc1cccc(Nc2nnc(SCC(=O)NC3CCCc4ccccc43)s2)c1 (stereo not drawn) | 3.0[inhibitor] | – | 3.0[inhibitor] | – | – | – | – | – | –
CCOC(=O)c1cc(CC)sc1/N=C/C1=C(O)CC(C)(C)CC1=O | – | – | 136 | – | · | – | – | – | –
COc1cccc(/C=N/NC(=O)CCCc2ccc(OC)c(C)c2)c1 | – | – | 156.0 | – | · | – | – | – | –
CCN(CC)c1ccc(C=NNC(=O)c2ccc3c(c2)OCCO3)cc1 | · | · | · | · | – | · | · | · | ·
Cc1c(C(=O)Nc2ccc(-c3nnc4n3CCCCC4)cc2)oc2ccc(Br)cc12 | 1.0[inhibitor] | – | – | – | – | – | – | – | –
COc1ccccc1NC(=O)c1ccc(NC(=O)COC(=O)CC(NC(=O)c2ccccc2Cl)c2ccccc2)cc1 (stereo not drawn) | – | · | 130.0 | – | – | – | – | – | –
Cc1ccc2sc(N(CCCN(C)C)C(=O)c3ccc(Br)s3)nc2c1C | 479 | – | 140 | – | – | 218 | – | – | –
NC(=NOC(=O)Cc1ccccc1[N+](=O)[O-])c1ccc(Br)cc1 | · | · | · | · | – | · | · | · | ·
Oc1ccc(-n2cccc2C=Nn2cnnc2)cc1 | · | · | · | · | – | · | · | · | ·
O=C(O)CC1S/C(=N/N=C/C=C/c2ccccc2[N+](=O)[O-])NC1=O (stereo not drawn) | – | – | – | – | · | – | · | · | ·
CCn1ccnc1CNCc1ccc(OCC(O)CN(C)Cc2ccccc2)cc1 (stereo not drawn) | 138.0 | – | – | – | – | – | – | – | –
COc1cccc(OCCOCCOc2ccc(C)cc2[N+](=O)[O-])c1 | – | – | 146 | – | – | – | – | – | –
Cc1cc(C)nc(NN=Cc2ccc(Cl)cc2)n1 | · | · | · | · | – | · | · | · | ·
O=C(CNC1CCCCCC1)Nc1ccc(N2CCCC2)cc1 | · | – | · | – | · | · | · | · | ·
COc1ccc(C[C@H]2CN3C(=NC[C@H]3Cc3ccccc3)N2CCNC(=O)CCC2CCCCC2)cc1 | 164 | – | – | · | – | – | – | – | –
N#CC(=C(O)C(F)(F)F)c1nnc2n1CCCCC2 | · | · | · | · | – | · | · | · | ·
CN1CCN(C(=O)CSc2ccc(Cl)cc2)CC1 | – | – | 75.0[inhibitor] | – | – | – | – | – | –
c1ccc2c(c1)cnc1ccccc12 | 33.0[inhibitor] | – | 37.0[inhibitor] | – | – | – | – | – | –
COc1cc(S(=O)(=O)N(Cc2ccc(C)cc2)Cc2ccco2)ccc1-n1cnnn1 | – | – | – | – | – | – | · | · | ·
COC(=O)c1ccc(COc2ccccc2C=NNc2cccc(C(=O)O)c2)cc1 | · | · | · | · | – | · | · | · | ·
SMILES | MEKK2 WT-MEK5 | Rce1 inh | MEKK3 PB1 HTS | T cell modulator | UCH37 inh | MEKK2 mut-MEK5 | MEKK2wt confirm | MEKK2mut confirm | MEKK3 confirm
Fc1ccccc1NC(=S)N1CCN(Cc2ccc3c(c2)OCO3)CC1 | – | – | 136.0 | – | – | – | – | – | –
CCOC(=O)N1CCN(C(=O)CN(c2ccccc2OC)S(=O)(=O)c2ccc(C)cc2)CC1 | 18.0[inhibitor] | – | 12.0[inhibitor] | – | – | – | – | – | –
O=C(Nc1ccc(S(=O)(=O)N2CCOCC2)cc1)C1CCCCC1 | – | – | – | – | – | – | · | · | ·
COCCCn1c(=O)c2ccccc2n(CC(=O)NCCC2=CCCCC2)c1=O | – | – | – | – | – | – | · | · | ·
Cc1cc(NCCCN(C)C)n2nc(-c3cccs3)cc2n1 | – | – | – | – | – | 26 | – | – | –
COc1cc(NN=Cc2ccc(N(C)C)cc2)ncn1 | · | · | · | · | – | · | · | · | ·
CCOc1ccc(CN2CCN(Cc3cnn(CC)c3C)CC2CCO)cc1 (stereo not drawn) | – | – | 48[inhibitor] | – | – | – | – | – | –
O=c1oc2ccccc2nc1/C=C(O)/C=C\c1ccccc1 | 61.0[inhibitor] | – | 82.0[inhibitor] | – | · | – | – | – | –
Cc1ccc(C)c(S(=O)(=O)NCc2cccnc2)c1 | – | – | – | – | – | – | · | · | ·
O=C(/C=C/c1ccccc1[N+](=O)[O-])N1CCN(c2ccc(F)cc2)CC1 | – | – | – | – | – | – | · | · | ·
Cc1cc(NCCCN2CCOCC2)n2ncc(-c3ccc(Cl)cc3)c2n1 | 147 | – | – | – | – | – | – | – | –
